Test results published in ChEMBL document CHEMBL3352499, “One pot three components microwave assisted and conventional synthesis of new 3-(4-chloro-2-hydroxyphenyl)-2-(substituted) thiazolidin-4-one as antimicrobial agents” (Bioorg Med Chem Lett, 2014).
pIC50: −log10 of the molar value. Converted amounts (≈) assume the structure as drawn. Counter-ions that a name gives are not always drawn.

How the values were obtained:
Bacillus subtilis [1] = experiment: Bactericidal activity against Bacillus subtilis NCIM-2063 after 72 hrs by two fold serial macrodilution technique; type: functional; conditions: NCIM-2063, 72 h
In short: (§1)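 Serial subcultivation followed 72 h of exposure to compounds dissolved in saline containing 5% DMSO. MBC/MFC was the lowest concentration with no visible growth, taken as 99.5% killing of the original inoculum. Runs were in triplicate, with the mean reading used.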

Aspergillus flavus [2] = experiment: Fungicidal activity against Aspergillus flavus NCIM-539 after 48 to 72 hrs by two fold serial macrodilution technique; type: functional; in short: as §1
Candida albicans [3] = experiment: Antimicrobial activity against Candida albicans NCIM-3471 after 20 hrs by two fold serial macrodilution technique; type: functional; conditions: NCIM-3471, 20 h
Escherichia coli [4] = experiment: Bactericidal activity against Escherichia coli NCIM-2256 after 72 hrs by two fold serial macrodilution technique; type: functional; conditions: NCIM-2256, 72 h; in short: as §1
HeLa = experiment: Cytotoxicity against human HeLa cells by SRB method; type: cell-based
In short: (§2)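 SRB colorimetric growth assay. IC50, in µM, was the concentration inhibiting cell growth by 50% relative to untreated control cells. Runs were in triplicate in three independent experiments, with means reported. The positive control was doxorubicin.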

MCF7 = experiment: Cytotoxicity against human MCF7 cells by SRB method; type: cell-based; in short: as §2
Salmonella typhimurium [5] = experiment: Bactericidal activity against […] after 72 hrs by two fold serial macrodilution technique; type: functional, Salmonella enterica subsp. enterica serovar Typhimurium; conditions: Salmonella enterica; in short: as §1
Cryptococcus neoformans [6] = experiment: Antimicrobial activity against Cryptococcus neoformans NCIM-3378 after 20 hrs by two fold serial macrodilution technique; type: functional; conditions: NCIM-3378, 20 h
Candida albicans [7] = experiment: Fungicidal activity against Candida albicans NCIM-3471 after 48 to 72 hrs by two fold serial macrodilution technique; type: functional; in short: as §1
Cryptococcus neoformans [8] = experiment: Fungicidal activity against Cryptococcus neoformans NCIM-3378 after 48 to 72 hrs by two fold serial macrodilution technique; type: functional; in short: as §1
Escherichia coli [9] = experiment: Antimicrobial activity against Escherichia coli NCIM-2256 after 20 hrs by two fold serial macrodilution technique; type: functional; conditions: NCIM-2256, 20 h
In short: (§3)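 Serial macrodilution in 96-well microtiter plates. Compounds were dissolved in saline (0.8% NaCl) containing 5% DMSO, and strains were incubated with a range of concentrations for 20 h at 37 °C on a rotary shaker (160 rpm). MIC was the lowest concentration without growth. Runs were in triplicate, with the mean taken. The negative control was 5% DMSO.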

Salmonella typhimurium [10] = experiment: Antimicrobial activity against […] after 20 hrs by two fold serial macrodilution technique; type: functional, Salmonella enterica subsp. enterica serovar Typhimurium; conditions: Salmonella enterica; in short: as §3
Staphylococcus aureus [11] = experiment: Bactericidal activity against Staphylococcus aureus NCIM-2901 after 72 hrs by two fold serial macrodilution technique; type: functional; conditions: NCIM-2901, 72 h; in short: as §1
Aspergillus niger [12] = experiment: Fungicidal activity against Aspergillus niger NCIM-1196 after 48 to 72 hrs by two fold serial macrodilution technique; type: functional; in short: as §1
Aspergillus flavus [13] = experiment: Antimicrobial activity against Aspergillus flavus NCIM-539 after 20 hrs by two fold serial macrodilution technique; type: functional; conditions: NCIM-539, 20 h
Bacillus subtilis [14] = experiment: Antimicrobial activity against Bacillus subtilis NCIM-2063 after 20 hrs by two fold serial macrodilution technique; type: functional; conditions: NCIM-2063, 20 h; in short: as §3
Staphylococcus aureus [15] = experiment: Antimicrobial activity against Staphylococcus aureus NCIM-2901 after 20 hrs by two fold serial macrodilution technique; type: functional; conditions: NCIM-2901, 20 h; in short: as §3
Aspergillus niger [16] = experiment: Antimicrobial activity against Aspergillus niger NCIM-1196 after 20 hrs by two fold serial macrodilution technique; type: functional; conditions: NCIM-1196, 20 h

Compound	MBC (Bacillus subtilis [1])	MFC (Aspergillus flavus [2])	MIC (Candida albicans [3])	MBC (Escherichia coli [4])	pIC50 (HeLa)	pIC50 (MCF7)	MBC (Salmonella typhimurium [5])	MIC (Cryptococcus neoformans [6])	MFC (Candida albicans [7])	MFC (Cryptococcus neoformans [8])	MIC (Escherichia coli [9])	MIC (Salmonella typhimurium [10])	MBC (Staphylococcus aureus [11])	MFC (Aspergillus niger [12])	MIC (Aspergillus flavus [13])	MIC (Bacillus subtilis [14])	MIC (Staphylococcus aureus [15])	MIC (Aspergillus niger [16])
COc1ccc(C2SCC(=O)N2c2ccc(Cl)cc2O)cc1 (centres undefined)	40 µg/mL (≈ 119 µM)	20 µg/mL (≈ 59.6 µM)	15 µg/mL (≈ 44.7 µM)	45 µg/mL (≈ 134 µM)	4.29	4.31	110 µg/mL (≈ 328 µM)	65 µg/mL (≈ 194 µM)	20 µg/mL (≈ 59.6 µM)	155 µg/mL (≈ 462 µM)	35 µg/mL (≈ 104 µM)	25 µg/mL (≈ 74.4 µM)	40 µg/mL (≈ 119 µM)	150 µg/mL (≈ 447 µM)	15 µg/mL (≈ 44.7 µM)	30 µg/mL (≈ 89.3 µM)	30 µg/mL (≈ 89.3 µM)	80 µg/mL (≈ 238 µM)
O=C1CSC(c2cccc(F)c2)N1c1ccc(Cl)cc1O (centres undefined)	155 µg/mL (≈ 479 µM)	140 µg/mL (≈ 432 µM)	95 µg/mL (≈ 293 µM)	145 µg/mL (≈ 448 µM)	4.17	4.18	155 µg/mL (≈ 479 µM)	85 µg/mL (≈ 263 µM)	165 µg/mL (≈ 510 µM)	140 µg/mL (≈ 432 µM)	70 µg/mL (≈ 216 µM)	90 µg/mL (≈ 278 µM)	160 µg/mL (≈ 494 µM)	165 µg/mL (≈ 510 µM)	90 µg/mL (≈ 278 µM)	100 µg/mL (≈ 309 µM)	80 µg/mL (≈ 247 µM)	100 µg/mL (≈ 309 µM)
O=C1CSC(c2ccccn2)N1c1ccc(Cl)cc1O (centres undefined)	165 µg/mL (≈ 538 µM)	165 µg/mL (≈ 538 µM)	55 µg/mL (≈ 179 µM)	165 µg/mL (≈ 538 µM)	4.06	4.05	150 µg/mL (≈ 489 µM)	75 µg/mL (≈ 244 µM)	155 µg/mL (≈ 505 µM)	150 µg/mL (≈ 489 µM)	90 µg/mL (≈ 293 µM)	85 µg/mL (≈ 277 µM)	155 µg/mL (≈ 505 µM)	155 µg/mL (≈ 505 µM)	100 µg/mL (≈ 326 µM)	85 µg/mL (≈ 277 µM)	60 µg/mL (≈ 196 µM)	80 µg/mL (≈ 261 µM)
Cc1ncsc1C1SCC(=O)N1c1ccc(Cl)cc1O (centres undefined)	55 µg/mL (≈ 168 µM)	20 µg/mL (≈ 61.2 µM)	30 µg/mL (≈ 91.8 µM)	20 µg/mL (≈ 61.2 µM)	4.11	4.12	40 µg/mL (≈ 122 µM)	55 µg/mL (≈ 168 µM)	45 µg/mL (≈ 138 µM)	–	15 µg/mL (≈ 45.9 µM)	20 µg/mL (≈ 61.2 µM)	20 µg/mL (≈ 61.2 µM)	135 µg/mL (≈ 413 µM)	3 µg/mL (≈ 9.18 µM)	30 µg/mL (≈ 91.8 µM)	15 µg/mL (≈ 45.9 µM)	80 µg/mL (≈ 245 µM)
COc1cccc2c1C(=O)c1c(O)c3c(c(O)c1C2=O)C[C@@](O)(C(=O)CO)C[C@@H]3O[C@H]1C[C@H](N)[C@H](O)[C@H](C)O1 [DOXORUBICIN HYDROCHLORIDE]	–	–	–	–	> 7.00	> 7.00	–	–	–	–	–	–	–	–	–	–	–	–
O=C1CSC(c2ccc([N+](=O)[O-])cc2)N1c1ccc(Cl)cc1O (centres undefined)	140 µg/mL (≈ 399 µM)	135 µg/mL (≈ 385 µM)	95 µg/mL (≈ 271 µM)	155 µg/mL (≈ 442 µM)	4.28	4.39	135 µg/mL (≈ 385 µM)	90 µg/mL (≈ 257 µM)	155 µg/mL (≈ 442 µM)	135 µg/mL (≈ 385 µM)	90 µg/mL (≈ 257 µM)	80 µg/mL (≈ 228 µM)	140 µg/mL (≈ 399 µM)	160 µg/mL (≈ 456 µM)	75 µg/mL (≈ 214 µM)	100 µg/mL (≈ 285 µM)	85 µg/mL (≈ 242 µM)	100 µg/mL (≈ 285 µM)
O=C1CSC(c2ccc(O)cc2)N1c1ccc(Cl)cc1O (centres undefined)	25 µg/mL (≈ 77.7 µM)	35 µg/mL (≈ 109 µM)	25 µg/mL (≈ 77.7 µM)	35 µg/mL (≈ 109 µM)	4.20	4.23	45 µg/mL (≈ 140 µM)	60 µg/mL (≈ 186 µM)	40 µg/mL (≈ 124 µM)	–	20 µg/mL (≈ 62.2 µM)	25 µg/mL (≈ 77.7 µM)	20 µg/mL (≈ 62.2 µM)	115 µg/mL (≈ 357 µM)	20 µg/mL (≈ 62.2 µM)	15 µg/mL (≈ 46.6 µM)	6 µg/mL (≈ 18.6 µM)	55 µg/mL (≈ 171 µM)
OC(Cn1cncn1)(Cn1cncn1)c1ccc(F)cc1F [FLUCONAZOLE]	–	16.5 µg/mL (≈ 53.9 µM)	10 µg/mL (≈ 32.7 µM)	–	–	–	–	6.25 µg/mL (≈ 20.4 µM)	22.5 µg/mL (≈ 73.5 µM)	16.5 µg/mL (≈ 53.9 µM)	–	–	–	16.5 µg/mL (≈ 53.9 µM)	6.25 µg/mL (≈ 20.4 µM)	–	–	6.25 µg/mL (≈ 20.4 µM)
O=C1CSC(c2ccccc2Cl)N1c1ccc(Cl)cc1O (centres undefined)	40 µg/mL (≈ 118 µM)	50 µg/mL (≈ 147 µM)	55 µg/mL (≈ 162 µM)	140 µg/mL (≈ 411 µM)	4.20	4.25	135 µg/mL (≈ 397 µM)	90 µg/mL (≈ 265 µM)	140 µg/mL (≈ 411 µM)	135 µg/mL (≈ 397 µM)	80 µg/mL (≈ 235 µM)	65 µg/mL (≈ 191 µM)	55 µg/mL (≈ 162 µM)	155 µg/mL (≈ 456 µM)	35 µg/mL (≈ 103 µM)	20 µg/mL (≈ 58.8 µM)	35 µg/mL (≈ 103 µM)	100 µg/mL (≈ 294 µM)
